The results in this text go back to ChEMBL document CHEMBL1671779, “In vivo trypanosomicidal activity of imidazole- or pyrazole-based benzo[g]phthalazine derivatives against acute and chronic phases of Chagas disease” (J Med Chem, 2011).

Calls of active or inactive are those of the source.

Series [1] in a line: Inhibition of Trypanosoma cruzi iron superoxide dismutase assessed as inhibition of NADPH reduction. In outline: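 Maracay epimastigotes sonicated in sucrose/Tris/EDTA buffer, pH 7.8. Clarified supernatant taken through 35–85% ammonium sulfate cut, then desalted into 20 mM phosphate pH 7.8 with 1 mM EDTA. Activity measured by NAD(P)H oxidation; 1 U gives 50% inhibition of the rate. Compounds at 1, 10, 25, 50, 100 μM. IC50 by linear regression; five determinations; Newman-Keuls test.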

Series [2] deals with Trypanosoma cruzi. As to the kind of experiment: Antitrypanosomal activity against trypomastigote of Trypanosoma cruzi infected in BALB/c mouse assessed as increase of host survival at 1 mg/kg, ip for 5 days administered 7 days after infection. Type of series: functional. In a few lines: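 Female BALB/c mice (6-8 weeks, 25-30 g) in groups of five were infected intraperitoneally with T. cruzi metacyclic forms, with circulating parasites confirmed on day 5 by microhematocrit. They were dosed intraperitoneally at 1 mg/kg/day for five consecutive days (days 7-12 post-infection) and compared with infected untreated and uninfected controls. Deaths were recorded every two days.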

Series [3] relates to Mus musculus. As to the kind of experiment: Toxicity in BALB/c mouse assessed as mortality at 5 mg/kg, ip. Type of series: organism-based. Also on record: dose 5 mg/kg, route intraperitoneal. As to conditions: in vivo.
Series [4] concerns Trypanosoma cruzi. The series can be described thus: Effect on metabolic excretion in epimastigotes of Trypanosoma cruzi assessed as L-alanine excretion level at IC25 concentration after 72 hrs by nuclear magnetic resonance spectroscopy analysis. The series is classed as ADME, organism-based. In a few lines: (§1)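 Epimastigote cultures started at 5 × 10^5 cells/mL and given drug at IC25, 72 h at 28 °C. Excreted metabolites assessed by 1H NMR of spent medium, compared with cell-free medium.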

The subject of series [5] is Trypanosoma cruzi. The series can be described thus: Effect on metabolic excretion in epimastigotes of Trypanosoma cruzi assessed as acetate excretion level at IC25 concentration after 72 hrs by nuclear magnetic resonance spectroscopy analysis. The series is classed as ADME, organism-based. In outline: as §1
In series [6] the test system is Mus musculus. As to the kind of experiment: Toxicity in Trypanosoma cruzi infected BALB/c mouse assessed as hepatic destruction at 5 mg/kg, ip administered 90 days after postinfection by conventional light microscopic analysis. Type of series: organism-based. Also on record: dose 5 mg/kg, route intraperitoneal. The note with it: in vivo, 2160 h. In a few lines: (§2)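 Livers of infected mice dosed at 5 mg/kg, examined at 90 days post-infection. Paraffin sections 4–5 μm, stained with Giemsa, H&E and Masson's trichrome. Slides coded for blinded light microscopy, ≥30 fields per slide. Alterations scored 0–5.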

Series [7] concerns Trypanosoma cruzi. As to the kind of experiment: Antitrypanosomal activity against epimastigotes of Trypanosoma cruzi assessed as change in ultrastructural morphological changes at IC25 concentration after 72 hrs by transmission electron microscopy. Type of series: functional, organism-based. In a few lines:
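Epimastigotes at 5 × 10^6 cells/mL cultured with drug at IC25 for 72 h. Pelleted at 400g, washed in PBS, then fixed in 2% formaldehyde-glutaraldehyde in 0.05 M cacodylate pH 7.4 for 2 h at 4 °C before transmission electron microscopy.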

Series [8] deals with Trypanosoma cruzi. The series can be described thus: Antitrypanosomal activity against trypomastigote of Trypanosoma cruzi infected in BALB/c mouse assessed as reduction of parasitemia at 1 mg/kg, ip for 5 days measured after 40 days postinfection. Type of series: functional, organism-based. Also on record: dose 1 mg/kg. In a few lines: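 Female BALB/c mice (6–8 weeks, 25–30 g), groups of five, infected ip with 3 × 10^3 metacyclic forms. Dosed 1 mg/kg/day ip for days 7–12 post-infection. Tail blood (5 μL) diluted 1:15 in citrate/lysis buffer pH 7.2; parasites counted in Neubauer chamber; deaths recorded every two days.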

The subject of series [9] is Trypanosoma cruzi. As to the kind of experiment: Effect on metabolic excretion in epimastigotes of Trypanosoma cruzi assessed as succinate excretion level at IC25 concentration after 72 hrs by nuclear magnetic resonance spectroscopy analysis. The series is classed as ADME, organism-based. In outline: as §1
In series [10] the test system is Mus musculus. As to the kind of experiment: Toxicity in Trypanosoma cruzi infected BALB/c mouse assessed as lymphocytic infiltration at 5 mg/kg, ip administered 90 days after postinfection by conventional light microscopic analysis. Type of series: organism-based. Also on record: dose 5 mg/kg, route intraperitoneal. As to conditions: in vivo, 2160 h. In a few lines: as §2

In series [11] the test system is Trypanosoma cruzi. As to the kind of experiment: Antitrypanosomal activity against trypomastigote of Trypanosoma cruzi infected in BALB/c mouse assessed as reduction of anti-Trypanosoma cruzi antibody level at 1 mg/kg, ip qd for 5 days measured after 120 days postinfection by ELISA. Type of series: functional. The note with it: route intraperitoneal. In outline:
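Female BALB/c mice (6–8 weeks, 25–30 g; groups of four for serology) infected ip with 3 × 10^3 metacyclic forms. Dosed 1 mg/kg/day ip for five consecutive days, days 7–12 post-infection. Sera diluted 1:100 tested by ELISA against soluble T. cruzi epimastigote Fe-SOD antigen at days 40 and 120. Read at 490 nm; cutoff is negative-control mean + 3 SD.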

The target of series [12] is Superoxide dismutase [Cu-Zn] (Homo sapiens, UniProt P00441). The series can be described thus: Inhibition of human Cu-Zn superoxide dismutase assessed as inhibition of NADPH reduction. In a few lines: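 Human erythrocyte CuZn-SOD, purchased, assayed by NAD(P)H oxidation; 1 U gives 50% inhibition of the rate. Compounds at 1, 10, 25, 50, 100 μM. IC50 by linear regression; five determinations; Newman-Keuls test.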
Sequence of Superoxide dismutase [Cu-Zn] (P00441 whole entry): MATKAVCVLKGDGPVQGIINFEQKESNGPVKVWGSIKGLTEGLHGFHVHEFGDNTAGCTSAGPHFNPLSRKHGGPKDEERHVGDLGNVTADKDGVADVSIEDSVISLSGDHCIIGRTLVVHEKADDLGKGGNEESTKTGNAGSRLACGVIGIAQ

The nature of series [13]: Selectivity index, ratio of IC50 for african green monkey Vero cells to IC50 for epimastigote of Trypanosoma cruzi Maracay. The note with it: read-out: Selectivity Index. The series is classed as toxicity, cell-based.
Series [14] deals with Mus musculus. As to the kind of experiment: Toxicity in Trypanosoma cruzi infected BALB/c mouse assessed as small interstitial hemorrhage at 5 mg/kg, ip administered 90 days after postinfection by conventional light microscopic analysis. Also on record: dose 5 mg/kg, route intraperitoneal. Type of series: organism-based. As to conditions: in vivo, 2160 h. In a few lines: as §2

Series [15] relates to Trypanosoma cruzi. The series can be described thus: Antitrypanosomal activity against Trypanosoma cruzi infected in african green monkey Vero cells assessed as reduction of parasite infection rate at IC25 after 10 days. Also on record: scale not given: the % may be the effect or the level left. Type of series: functional. In a few lines: (§3)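 Vero cells seeded at 1 × 10^5 cells/well on coverslips and grown 2 days in MEM at 37 °C, 5% CO2. Infected with metacyclic forms at 10:1, obtained by culture in modified Grace's medium at 28 °C for 12 days. Drug present 6 h, then removed by washing; cultures grown 10 days with medium renewed every 48 h. Methanol-fixed, Giemsa-stained; >100 host cells counted; means of four determinations.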

In series [16] the test system is Trypanosoma cruzi. As to the kind of experiment: Antitrypanosomal activity against Trypanosoma cruzi infected in african green monkey Vero cells assessed as reduction of amastigote number per infected cell at IC25 after 10 days relative to control. Also on record: scale not given: the % may be the effect or the level left. Type of series: functional. In a few lines: as §3

In series [17] the test system is Trypanosoma cruzi. As to the kind of experiment: Effect on metabolic excretion in epimastigotes of Trypanosoma cruzi assessed as lactate excretion level at IC25 concentration after 72 hrs by nuclear magnetic resonance spectroscopy analysis. The series is classed as ADME, organism-based. In a few lines: as §1
For series [18], the system named is Mus musculus. The series can be described thus: Toxicity in Trypanosoma cruzi infected BALB/c mouse assessed as lymphocytic infiltration in portal tracts at 5 mg/kg, ip administered 90 days after postinfection by conventional light microscopic analysis. The note with it: in vivo, 2160 h. Also on record: dose 5 mg/kg, route intraperitoneal. The series is classed as organism-based. In outline: as §2

The subject of series [19] is Trypanosoma cruzi. As to the kind of experiment: Antitrypanosomal activity against epimastigote of Trypanosoma cruzi Maracay after 72 hrs. The series is classed as functional, organism-based. In a few lines: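 Maracay strain epimastigotes in exponential phase, obtained in NNN medium with MEM and 20% inactivated FBS and then kept in monophasic MTL culture. Seeded at 2 × 10^6 parasites/mL with 1, 10, 25, 50 or 100 μM compound (0.01% DMSO). Parasites counted by Neubauer hemocytometer at 72 h; IC50 derived.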

Series [20] concerns Vero. The series can be described thus: Cytotoxicity against african green monkey Vero cells after 72 hrs by trypan blue assay. Type of series: cell-based. As to conditions: Chlorocebus sabaeus. In outline: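 Vero cells in MEM with 10% inactivated FCS, pH 7.2, 37 °C, 5% CO2. Seeded at 1 × 10^5 cells/mL and grown 2 days, then exposed 72 h to 1, 10, 25, 50 or 100 μM. Viability scored by trypan blue (0.1%) relative to control; IC50 obtained by linear regression.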

In series [21] the test system is Trypanosoma cruzi. The series can be described thus: Antitrypanosomal activity against Trypanosoma cruzi infected in african green monkey Vero cells assessed as reduction of trypomastigote number per infected cell at IC25 after 10 days relative to control. Type of series: functional. Also on record: scale not given: the % may be the effect or the level left.
The test system of series [22] is Trypanosoma cruzi. As to the kind of experiment: Effect on metabolic excretion in epimastigotes of Trypanosoma cruzi assessed as malate excretion level at IC25 concentration after 72 hrs by nuclear magnetic resonance spectroscopy analysis. The series is classed as ADME, organism-based.

Take `Clc1nnc(NCCc2c[nH]cn2)c2cc3ccccc3cc12`: the IC50 (as a rule, the midpoint of a concentration-inhibition curve) came to 9.4 µM in [1] and 787 µM in series [12]. Further, the outcome in series [2], in series [7] and in [8] was Active. In addition, the Activity entry is recorded as “Non-toxic” in series [3]; 22% in series [4]; -18% in series [5]; “Toxic” in series [6]; -37% in [9]; “Toxic” in series [10]. Moreover, the deltaA in [11] was -0.076 absorbance units.

For `Clc1nnc(Nc2cc[nH]n2)c2cc3ccccc3cc12`, the IC50 in series [1] came to 17.2 µM; in series [19], 17.5 µM; in [20], 133 µM; in series [12], 103 µM. In addition, the selectivity ratio in series [13] turned out to be 7.58. Moreover, the outcome in series [2], in [7] and in [8] was Active. The Activity result in [3] was “Non-toxic”; in series [14], “Toxic”; in [5] it was -36%; in series [15], 68%; in [16], 56%; in [9], 27%. For the same compound, the Activity was -61% in series [17], “Toxic” in series [18] and 63% in [21]. Besides, the deltaA in series [11] was -0.228 absorbance units.

As to `c1ccc2cc3c(Nc4cc[nH]n4)nnc(Nc4cc[nH]n4)c3cc2c1` [1,4-BIS(3'-PYRAZOLYLAMINO)BENZO[G]PHTHALAZINE], the results for the IC50 in [1], in series [19] and in series [20] were 22.9 µM, 32.8 µM and 98.3 µM, respectively. For the same compound, the outcome in series [2], in [7] and in series [8] was Active. For the same compound, the values for the Activity in series [15], in [16] and in series [21] were 63%, 40% and 53%, respectively. The deltaA in [11] was determined as 0.138 absorbance units.

As for `c1ccc2cc3c(Nc4ccn[nH]4)nnc(Nc4ccn[nH]4)c3cc2c1` [1,4-BIS(3'-PYRAZOLYLAMINO)BENZO[G]PHTHALAZINE], the selectivity ratio in [13] stood at 2.99. Also, the Activity entry in series [3] was “Non-toxic”; in [22], 100%; in series [9], -24%; in [17], -55%. Besides, the IC50 in series [12] worked out at 96.6 µM.

As to `O=C(Cn1ccnc1[N+](=O)[O-])NCc1ccccc1` [BENZNIDAZOLE], the Activity came to 80% in [2] (route intraperitoneal), 39% in series [15], 15% in [16] and 43% in series [21]. In [11], the deltaA came to 0.11 absorbance units.

As to `Clc1nnc(NCCCn2ccnc2)c2cc3ccccc3cc12`, the 50% inhibitory concentration (IC50) in series [1] came out at 1.3 µM; in [12], 129 µM. The result in series [2], in series [7] and in series [8] was Active. Besides, the Activity entry in series [3] is “Non-toxic”; in [4], 61%; in series [5] it was -26%; in series [9] it was -49%. Further, in series [11], the deltaA was -0.151 absorbance units.

For `c1ccc2cc3c(NCCc4cnc[nH]4)nnc(NCCc4cnc[nH]4)c3cc2c1`, the Activity entry is reported as “Non-toxic” in series [3], 35% in series [4], -30% in series [5] and -39% in [9]. Further, in series [12], the IC50 was determined as 366 µM.

In the case of `c1ccc2cc3c(NCCc4c[nH]cn4)nnc(NCCc4c[nH]cn4)c3cc2c1`, the IC50 in [1] is 29.6 µM. Also, the outcome in series [2], in series [7] and in series [8] was Active. For the same compound, the deltaA in series [11] was 0.044 absorbance units.

Consider `c1ccc2cc3c(NCCCn4ccnc4)nnc(NCCCn4ccnc4)c3cc2c1`, for which the IC50 in series [1] worked out at 28.3 µM; in [12], 67.9 µM. The result in series [2] and in series [8] was Active. The Activity entry in series [3] is “Non-toxic”; in series [4], 43%; in series [5], -22%; in series [9] it was -27%. Besides, the deltaA in series [11] turned out to be 0.266 absorbance units.
